Results: ChEMBL document CHEMBL3864121, “Development of ebsulfur analogues as potent antibacterials against methicillin-resistant Staphylococcus aureus” (Bioorg Med Chem, 2016)
Values after ≈ are worked out from the molar mass of the structure shown. Active and inactive are the calls of the source. The calls are words filed in the database; no cut-off is given here.

Legend:
Enterococcus = experiment: Antibacterial activity against Vancomycin-resistant Enterococcus measured after overnight incubation by broth double-dilution method; assay type: functional
Procedure, shortened: (§1)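 MIC by broth double-dilution in liquid Mueller-Hinton medium. Values are reported in µg/mL.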

Staphylococcus aureus [1] = experiment: Antibacterial activity against methicillin-resistant Staphylococcus aureus S22 using 1 10^6CFU/ml measured after overnight incubation by broth double-dilution method; assay type: functional
Staphylococcus aureus [2] = experiment: Antibacterial activity against methicillin-resistant Staphylococcus aureus S17 measured after overnight incubation by broth double-dilution method; assay type: functional; procedure, shortened: as §1
Staphylococcus aureus [3] = experiment: Antibacterial activity against methicillin-resistant Staphylococcus aureus G6 measured after overnight incubation by broth double-dilution method; assay type: functional; procedure, shortened: as §1
Staphylococcus aureus [4] = experiment: Antibacterial activity against methicillin-resistant Staphylococcus aureus C1 measured after overnight incubation by broth double-dilution method; assay type: functional; procedure, shortened: as §1
Acinetobacter baumannii = experiment: Antibacterial activity against Acinetobacter baumannii ATCC 19606 measured after overnight incubation by broth double-dilution method; assay type: functional
Procedure, shortened: (§2)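 MIC by broth double-dilution in Mueller-Hinton medium. Re-testing at the time-kill inoculum used 1×10^6 CFU/mL.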

Staphylococcus aureus [5] = experiment: Antibacterial activity against methicillin-resistant Staphylococcus aureus NRS77 measured after overnight incubation by broth double-dilution method; assay type: functional; procedure, shortened: as §1
Staphylococcus aureus [6] = experiment: Antibacterial activity against methicillin-resistant Staphylococcus aureus C14 measured after overnight incubation by broth double-dilution method; assay type: functional; procedure, shortened: as §1
Enterococcus faecium = experiment: Antibacterial activity against Enterococcus faecium BM4105-RF measured after overnight incubation by broth double-dilution method; assay type: functional; procedure, shortened: as §1
[7] = tested on: Staphylococcus epidermidis; experiment: Antibacterial activity against Staphylococcus epidermidis ATCC 35984 measured after overnight incubation by broth double-dilution method; assay type: functional; details: RP62A; procedure, shortened: as §2
[8] = Cytotoxicity against mouse RBCs assessed as hemolysis up to […] measured after 1 hr; assay type: toxicity, Erythrocyte; details: mouse red blood cells, read-out: Activity
Staphylococcus aureus [9] = experiment: Antibacterial activity against methicillin-resistant Staphylococcus aureus ATCC 33591 measured after overnight incubation by broth double-dilution method; assay type: functional; procedure, shortened: as §1
Staphylococcus aureus [10] = experiment: Antibacterial activity against methicillin-resistant Staphylococcus aureus C16 measured after overnight incubation by broth double-dilution method; assay type: functional; procedure, shortened: as §1
Staphylococcus aureus [11] = experiment: Antibacterial activity against methicillin-sensitive Staphylococcus aureus ATCC 29213 measured after overnight incubation by broth double-dilution method; assay type: functional; procedure, shortened: as §1
Staphylococcus aureus [12] = experiment: Antibacterial activity against methicillin-resistant Staphylococcus aureus G12 measured after overnight incubation by broth double-dilution method; assay type: functional; procedure, shortened: as §1
[13] = tested on: Staphylococcus epidermidis; experiment: Antibiofilm activity against Staphylococcus epidermidis ATCC 35984 assessed as reduction of biofilm at […] ug/ml measured after 24 hrs by crystal violet staining based method relative to control; assay type: functional, RP62A; set-up: scale not given: the % may be the effect or the level left
Staphylococcus aureus [14] = experiment: Antibacterial activity against methicillin-resistant Staphylococcus aureus S22 measured after overnight incubation by broth double-dilution method; assay type: functional; procedure, shortened: as §1
Staphylococcus aureus [15] = experiment: Antibacterial activity against methicillin-resistant Staphylococcus aureus S14 measured after overnight incubation by broth double-dilution method; assay type: functional; procedure, shortened: as §1
Klebsiella pneumoniae = experiment: Antibacterial activity against Klebsiella pneumoniae ATCC 27736 measured after overnight incubation by broth double-dilution method; assay type: functional; procedure, shortened: as §1
Enterobacter cloacae = experiment: Antibacterial activity against Enterobacter cloacae ATCC 13047 measured after overnight incubation by broth double-dilution method; assay type: functional; details: subsp. cloacae ATCC 13047; procedure, shortened: as §1
Staphylococcus aureus [16] = experiment: Antibacterial activity against methicillin-resistant Staphylococcus aureus USA600 measured after overnight incubation by broth double-dilution method; assay type: functional; procedure, shortened: as §1
Escherichia coli = experiment: Antibacterial activity against Escherichia coli MC1061 measured after overnight incubation by broth double-dilution method; assay type: functional; procedure, shortened: as §1
[17] = tested on: Mycolicibacterium smegmatis; experiment: Antibacterial activity against Mycobacterium smegmatis MC2-155 measured after overnight incubation by broth double-dilution method; assay type: functional; details: str. MC2 155; procedure, shortened: as §1
Staphylococcus aureus [18] = experiment: Antibacterial activity against methicillin-resistant Staphylococcus aureus NRS51 measured after overnight incubation by broth double-dilution method; assay type: functional; procedure, shortened: as §1
Staphylococcus aureus [19] = experiment: Antibacterial activity against methicillin-resistant Staphylococcus aureus USA300 measured after overnight incubation by broth double-dilution method; assay type: functional; procedure, shortened: as §1
Pseudomonas aeruginosa = experiment: Antibacterial activity against Pseudomonas aeruginosa ATCC 27853 measured after overnight incubation by broth double-dilution method; assay type: functional; procedure, shortened: as §2
Staphylococcus aureus [20] = experiment: Antibacterial activity against methicillin-resistant Staphylococcus aureus BRS3 measured after overnight incubation by broth double-dilution method; assay type: functional; procedure, shortened: as §1
Staphylococcus aureus [21] = experiment: Antibacterial activity against methicillin-resistant Staphylococcus aureus NRS4 measured after overnight incubation by broth double-dilution method; assay type: functional; procedure, shortened: as §1
Enterococcus faecalis [22] = experiment: Antibacterial activity against Enterococcus faecalis ATCC 29212 measured after overnight incubation by broth double-dilution method; assay type: functional; procedure, shortened: as §2
[23] = tested on: Staphylococcus epidermidis; experiment: Antibacterial activity against Staphylococcus epidermidis ATCC 12228 measured after overnight incubation by broth double-dilution method; assay type: functional; procedure, shortened: as §2
Listeria monocytogenes = experiment: Antibacterial activity against Listeria monocytogenes ATCC 19115 measured after overnight incubation by broth double-dilution method; assay type: functional; procedure, shortened: as §2
Staphylococcus aureus [24] = experiment: Antibacterial activity against methicillin-resistant Staphylococcus aureus G1 measured after overnight incubation by broth double-dilution method; assay type: functional; procedure, shortened: as §1
Staphylococcus aureus [25] = experiment: Antibacterial activity against methicillin-resistant Staphylococcus aureus USA200 measured after overnight incubation by broth double-dilution method; assay type: functional; procedure, shortened: as §1
Staphylococcus aureus [26] = experiment: Antibacterial activity against methicillin-resistant Staphylococcus aureus USA100 measured after overnight incubation by broth double-dilution method; assay type: functional; procedure, shortened: as §1
Staphylococcus aureus [27] = experiment: Antibacterial activity against methicillin-sensitive Staphylococcus aureus ATCC 25923 measured after overnight incubation by broth double-dilution method; assay type: functional; procedure, shortened: as §1
Staphylococcus aureus [28] = experiment: Antibacterial activity against methicillin-resistant Staphylococcus aureus C7 measured after overnight incubation by broth double-dilution method; assay type: functional; procedure, shortened: as §1
Mus musculus = organism: Mus musculus; experiment: Cytotoxicity against mouse RBCs assessed as hemolysis at 0.24 to 31.2 ug/ml measured after 1 hr; assay type: toxicity; details: erythrocyte
Procedure, shortened: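 Murine red blood cells were exposed to compounds at various concentrations, with amikacin as a control. Percent hemolysis was scored against untreated cells (0%) and 1% Triton X (100%).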

Staphylococcus aureus [29] = experiment: Antibacterial activity against methicillin-resistant Staphylococcus aureus G14 measured after overnight incubation by broth double-dilution method; assay type: functional; procedure, shortened: as §1
Salmonella enterica = experiment: Antibacterial activity against Salmonella enterica ATCC 14028 measured after overnight incubation by broth double-dilution method; assay type: functional; procedure, shortened: as §2
Staphylococcus aureus [30] = experiment: Antibacterial activity against methicillin-resistant Staphylococcus aureus C19 measured after overnight incubation by broth double-dilution method; assay type: functional; procedure, shortened: as §1
Staphylococcus aureus [31] = experiment: Antibacterial activity against methicillin-resistant Staphylococcus aureus 1 measured after overnight incubation by broth double-dilution method; assay type: functional; procedure, shortened: as §1
Staphylococcus aureus [32] = experiment: Antibacterial activity against methicillin-resistant Staphylococcus aureus 2 measured after overnight incubation by broth double-dilution method; assay type: functional; procedure, shortened: as §1
[33] = Cytotoxicity against HEK293 cells assessed as cell death up to 10 ug/ml measured after 24 hrs by resazurin dye-based fluorescence analysis relative to untreated control; assay type: toxicity; details: human, hek293, 24 h
Staphylococcus aureus [34] = experiment: Antibacterial activity against methicillin-resistant Staphylococcus aureus S24 measured after overnight incubation by broth double-dilution method; assay type: functional; procedure, shortened: as §1
Enterococcus faecalis [35] = experiment: Antibacterial activity against Enterococcus faecalis ATCC 49533 measured after overnight incubation by broth double-dilution method; assay type: functional; procedure, shortened: as §2
Staphylococcus aureus [36] = experiment: Antibacterial activity against methicillin-resistant Staphylococcus aureus C2 measured after overnight incubation by broth double-dilution method; assay type: functional; procedure, shortened: as §1

## CC(C)c1cccc(-n2sc3ccccc3c2=O)c1
Enterococcus
  MIC: ≤ 0.25 µg/mL
Staphylococcus aureus [1]
  Activity: Active
Staphylococcus aureus [2]
  MIC: ≤ 0.25 µg/mL
Staphylococcus aureus [3]
  MIC: 0.5 µg/mL (≈ 1.86 µM)
Staphylococcus aureus [4]
  MIC: ≤ 0.25 µg/mL
Acinetobacter baumannii
  MIC: 31.3 µg/mL (≈ 116 µM)
Staphylococcus aureus [5]
  MIC: 0.5 µg/mL (≈ 1.86 µM)
Staphylococcus aureus [6]
  MIC: 0.5 µg/mL (≈ 1.86 µM)
Enterococcus faecium
  MIC: 3.9 µg/mL (≈ 14.5 µM)
[7]
  MIC: 0.25 µg/mL (≈ 0.928 µM)
[8]
  hemolysis at 1 h: ≤ 20%
Staphylococcus aureus [9]
  MIC: ≤ 0.25 µg/mL
Staphylococcus aureus [10]
  MIC: ≤ 0.25 µg/mL
Staphylococcus aureus [11]
  MIC: ≤ 0.25 µg/mL
Staphylococcus aureus [12]
  MIC: 0.5 µg/mL (≈ 1.86 µM)
[13]
  Activity: 50 - 60%
Staphylococcus aureus [14]
  MIC: 1 µg/mL (≈ 3.71 µM)
Staphylococcus aureus [15]
  MIC: ≤ 0.25 µg/mL
Klebsiella pneumoniae
  MIC: > 125 µg/mL
Enterobacter cloacae
  MIC: > 125 µg/mL
Staphylococcus aureus [16]
  MIC: ≤ 0.25 µg/mL
Escherichia coli
  MIC: 15.6 µg/mL (≈ 57.9 µM)
[17]
  MIC: 1 µg/mL (≈ 3.71 µM)
Staphylococcus aureus [18]
  MIC: ≤ 0.25 µg/mL
Staphylococcus aureus [19]
  MIC: ≤ 0.25 µg/mL
Pseudomonas aeruginosa
  MIC: > 125 µg/mL
Staphylococcus aureus [20]
  MIC: 1 µg/mL (≈ 3.71 µM)
Staphylococcus aureus [21]
  MIC: 1 µg/mL (≈ 3.71 µM)
Enterococcus faecalis [22]
  MIC: > 125 µg/mL
[23]
  MIC: > 125 µg/mL
Listeria monocytogenes
  MIC: 1 µg/mL (≈ 3.71 µM)
Staphylococcus aureus [24]
  MIC: ≤ 0.25 µg/mL
Staphylococcus aureus [25]
  MIC: 0.5 µg/mL (≈ 1.86 µM)
Staphylococcus aureus [26]
  MIC: 0.5 µg/mL (≈ 1.86 µM)
Staphylococcus aureus [27]
  MIC: 0.5 µg/mL (≈ 1.86 µM)
Staphylococcus aureus [28]
  MIC: ≤ 0.25 µg/mL
Mus musculus
  Activity: Non-Toxic
Staphylococcus aureus [29]
  MIC: 0.5 µg/mL (≈ 1.86 µM)
Salmonella enterica
  MIC: > 125 µg/mL
Staphylococcus aureus [30]
  MIC: ≤ 0.25 µg/mL
Staphylococcus aureus [31]
  MIC: ≤ 0.25 µg/mL
Staphylococcus aureus [32]
  MIC: ≤ 0.25 µg/mL
[33]
  Activity: > 20%
Staphylococcus aureus [34]
  MIC: ≤ 0.25 µg/mL
Enterococcus faecalis [35]
  MIC: > 125 µg/mL
Staphylococcus aureus [36]
  MIC: ≤ 0.25 µg/mL
